From ChEMBL document CHEMBL3580653, “Development of novel CXC chemokine receptor 7 (CXCR7) ligands: selectivity switch from CXCR4 antagonists with a cyclic pentapeptide scaffold” (J Med Chem, 2015)
Where a SMILES comes first, the peptide text is derived from it. [ ]: non-standard residue; d: D form. 2Nal = N[C@@H](Cc1ccc2ccccc2c1)C(=O)O; Pip = O=C(O)[C@@H]1CCCCN1; dPip = O=C(O)[C@H]1CCCCN1; βAla = NCCC(=O)O

Columns and labels:
[1] = target: T1, Atypical chemokine receptor 3 (Homo sapiens, UniProt P25106); experiment: Inhibition of [125I]SDF-1alpha binding to CXCR7 (unknown origin) expressed in CHO cell membranes incubated for 1 hr by radioligand displacement assay
Procedure, shortened: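 Scintillation proximity binding: receptor membranes (10−20 µg/well) on WGA beads (0.25 mg/well) incubated with peptide and [125I]-SDF-1α (0.20 nM for CXCR4, 0.25 nM for CXCR7). Room temperature, 1 h. Bound radioactivity counted 1 min/well. IC50 taken from inhibition of tracer binding.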

[2] = target: C-X-C chemokine receptor type 4 (Homo sapiens, UniProt P61073); experiment: Inhibition of [125I]SDF-1alpha binding to CXCR4 (unknown origin) expressed in HEK293 cell membranes incubated for 1 hr by radioligand displacement assay
[3] = target: T1, Atypical chemokine receptor 3; experiment: Agonist activity at CXCR7 (unknown origin) expressed in HEK293E cells co-transfected with receptor-eYFP construct and beta-arrestin2-Rluc assessed as induction of receptor-mediated beta-arrestin recruitment by BRET assay; type: cell-based
Procedure, shortened: (§1)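 Transient co-transfection of HEK293E cells with 1 µg receptor-eYFP plus 0.05 µg β-arrestin2-Rluc, made up to 2 µg/well with empty vector. Cells cultured overnight, seeded on poly(D-lysine) plates and grown 24 h more. Ligand added in BRET buffer (PBS, 0.5 mM MgCl2, 0.01% BSA), 5 min at 37 °C, then coelenterazine h 5 µM final. Read 30 min after ligand addition. Net BRET = YFP (510–550 nm)/Rluc (460–500 nm) minus Rluc-only background.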

[4] = target: T1, Atypical chemokine receptor 3; experiment: Agonist activity at wild type CXCR7 (unknown origin) expressed in HEK293E cells co-transfected with receptor-eYFP construct and beta-arrestin2-Rluc assessed as induction of receptor-mediated beta-arrestin recruitment by BRET assay; type: cell-based; procedure, shortened: as §1
[5] = target: Atypical chemokine receptor 3 (Homo sapiens, UniProt P25106, D179N); experiment: Agonist activity at CXCR7 D179N mutant (unknown origin) expressed in HEK293E cells co-transfected with receptor-eYFP construct and beta-arrestin2-Rluc assessed as induction of receptor-mediated beta-arrestin recruitment by BRET assay; type: cell-based; procedure, shortened: as §1
[6] = target: Atypical chemokine receptor 3 (Homo sapiens, UniProt P25106, S198R); experiment: Agonist activity at CXCR7 S198R mutant (unknown origin) expressed in HEK293E cells co-transfected with receptor-eYFP construct and beta-arrestin2-Rluc assessed as induction of receptor-mediated beta-arrestin recruitment by BRET assay; type: cell-based; procedure, shortened: as §1
[7] = target: Atypical chemokine receptor 3 (Homo sapiens, UniProt P25106, D275N); experiment: Agonist activity at CXCR7 D275N mutant (unknown origin) expressed in HEK293E cells co-transfected with receptor-eYFP construct and beta-arrestin2-Rluc assessed as induction of receptor-mediated beta-arrestin recruitment by BRET assay; type: cell-based; procedure, shortened: as §1
Atypical chemokine receptor 3 (Homo sapiens, UniProt P25106, D275N), sequence (P25106 whole entry D275N): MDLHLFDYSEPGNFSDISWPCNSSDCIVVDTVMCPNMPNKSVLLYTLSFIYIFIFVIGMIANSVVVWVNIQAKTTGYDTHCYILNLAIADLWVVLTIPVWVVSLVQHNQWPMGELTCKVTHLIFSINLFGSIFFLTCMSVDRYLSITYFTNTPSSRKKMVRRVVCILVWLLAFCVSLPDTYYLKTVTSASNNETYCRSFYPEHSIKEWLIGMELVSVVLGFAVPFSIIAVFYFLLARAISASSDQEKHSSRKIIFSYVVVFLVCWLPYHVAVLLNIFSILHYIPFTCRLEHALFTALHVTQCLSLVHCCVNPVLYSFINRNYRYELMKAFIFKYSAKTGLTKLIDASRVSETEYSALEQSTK

T1 sequence (P25106 whole entry): as the sequence (P25106 whole entry D275N) above, with N275D counted along it
C-X-C chemokine receptor type 4, sequence (P61073 whole entry): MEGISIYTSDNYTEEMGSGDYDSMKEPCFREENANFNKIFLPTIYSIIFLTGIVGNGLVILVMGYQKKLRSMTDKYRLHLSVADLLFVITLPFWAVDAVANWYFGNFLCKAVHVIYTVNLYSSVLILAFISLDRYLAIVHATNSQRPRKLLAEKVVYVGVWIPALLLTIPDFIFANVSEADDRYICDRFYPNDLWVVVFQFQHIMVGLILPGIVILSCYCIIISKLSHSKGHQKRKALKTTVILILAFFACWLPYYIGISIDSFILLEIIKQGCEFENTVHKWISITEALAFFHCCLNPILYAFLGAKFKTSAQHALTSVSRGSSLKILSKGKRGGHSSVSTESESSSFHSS
Atypical chemokine receptor 3 (Homo sapiens, UniProt P25106, D179N), sequence (P25106 whole entry D179N): as the sequence (P25106 whole entry D275N) above, with D179N, N275D counted along it
Atypical chemokine receptor 3 (Homo sapiens, UniProt P25106, S198R), sequence (P25106 whole entry S198R): as the sequence (P25106 whole entry D275N) above, with S198R, N275D counted along it

Compound | IC50 [1] [µM] | IC50 [2] [µM] | also measured
N=C(N)NCCC[C@@H]1NC(=O)[C@@H](CCCNC(=N)N)NC(=O)[C@@H](Cc2ccc(O)cc2)NC(=O)[C@@H]2CCCN2C(=O)[C@H](Cc2ccc3ccccc3c2)NC1=O | 4.6 | > 30 | –
N=C(N)NCCC[C@@H]1NC(=O)[C@H](CCCNC(=N)N)NC(=O)[C@@H](Cc2ccc(O)cc2)NC(=O)[C@H]2CCCN2C(=O)[C@H](Cc2ccc3ccccc3c2)NC1=O | > 30 | > 30 | –
CN1C(=O)[C@@H]2CCCN2C(=O)[C@H](Cc2ccc3ccccc3c2)NC(=O)[C@H](CCCNC(=N)N)NC(=O)[C@H](CCCNC(=N)N)NC(=O)[C@H]1Cc1ccc(O)cc1 | 18 | > 30 | –
CC[C@H](C)[C@@H]1NC(=O)[C@H]([C@@H](C)O)NC(=O)[C@H]2CCCN2C(=O)[C@H](Cc2ccc3ccccc3c2)NC(=O)[C@H](CCCNC(=N)N)NC(=O)[C@@H](CCCNC(=N)N)NC1=O (cyclo([2Nal][dP]TI[dR]R)) | 1.7 | – | EC50 ([3]; read-out: EC50): 0.036 µM; EC50 ([3]; read-out: pEC50 (converted)): 0.0316 µM
N=C(N)NCCC[C@@H]1NC(=O)[C@H](Cc2ccc(O)cc2)NC(=O)[C@@H]2CCCN2C(=O)[C@H](Cc2ccc3ccccc3c2)NC(=O)[C@H](CCCNC(=N)N)NC1=O | > 30 | > 30 | –
N=C(N)NCCC[C@@H]1NC(=O)[C@H](CCCNC(=N)N)NC(=O)[C@@H](Cc2ccc(O)cc2)NC(=O)CNC(=O)[C@H](Cc2ccc3ccccc3c2)NC1=O | > 30 | – | EC50 ([3]; read-out: EC50): 2.4 µM; EC50 ([3]; read-out: pEC50 (converted)): 2 µM
C[C@@H]1NC(=O)[C@H](CCCNC(=N)N)N(C)C(=O)[C@H](CCCNC(=N)N)NC(=O)[C@@H](Cc2ccc(O)cc2)NC(=O)[C@@H]2CCCN2C1=O | > 30 | > 30 | –
N=C(N)NCCC[C@@H]1NC(=O)[C@H](CCCNC(=N)N)NC(=O)[C@@H](Cc2ccc(O)cc2)NC(=O)[C@@H]2CCCN2C(=O)[C@@H](Cc2ccc3ccccc3c2)NC1=O | > 30 | > 30 | –
CN1C(=O)[C@H](CCCNC(=N)N)NC(=O)[C@@H](Cc2ccc(O)cc2)NC(=O)[C@@H]2CCCN2C(=O)[C@H](Cc2ccc3ccccc3c2)NC(=O)[C@@H]1CCCNC(=N)N | 0.8 | > 30 | EC50 ([3]; read-out: EC50): 0.095 µM; EC50 ([4]; read-out: EC50): 0.24 µM; EC50 ([4]; read-out: pEC50 (converted)): 0.158 µM; EC50 ([5]; read-out: EC50): 2 µM; EC50 [6]: 0.36 µM; EC50 [7]: 0.65 µM
C[C@@H]1NC(=O)[C@H](Cc2ccc3ccccc3c2)NC(=O)[C@H](CCCNC(=N)N)NC(=O)[C@H](CCCNC(=N)N)NC(=O)[C@@H](Cc2ccc(O)cc2)NC1=O (cyclo([2Nal]A[dY]RR)) | 18 | 23 | –
C[C@@H]1C(=O)N[C@H](Cc2ccc(O)cc2)C(=O)N[C@@H](CCCNC(=N)N)C(=O)N[C@@H](CCCNC(=N)N)C(=O)N[C@@H](Cc2ccc3ccccc3c2)C(=O)N1C | > 30 | 4.6 | –
C[C@H]1NC(=O)[C@H](Cc2ccc3ccccc3c2)NC(=O)[C@H](CCCNC(=N)N)NC(=O)[C@H](CCCNC(=N)N)NC(=O)[C@@H](Cc2ccc(O)cc2)NC1=O (cyclo([dY]RR[2Nal][dA])) | > 30 | 2.2 | –
N=C(N)NCCC[C@@H]1NC(=O)[C@H](CCCNC(=N)N)NC(=O)[C@@H](Cc2ccc(O)cc2)NC(=O)[C@@H]2CCCCN2C(=O)[C@H](Cc2ccc3ccccc3c2)NC1=O (cyclo([2Nal][Pip][dY]RR)) | 13 | > 30 | –
C[C@@H]1NC(=O)[C@@H](Cc2ccc(O)cc2)NC(=O)[C@@H]2CCCN2C(=O)[C@H](Cc2ccc3ccccc3c2)NC(=O)[C@H](CCCNC(=N)N)N(C)C1=O | 16 | > 30 | –
CN1C(=O)[C@@H](Cc2ccc(O)cc2)NC(=O)[C@@H]2CCCN2C(=O)[C@H](Cc2ccc3ccccc3c2)NC(=O)[C@H](CCCNC(=N)N)NC(=O)[C@@H]1CCCNC(=N)N | 2.4 | > 30 | –
C[C@H]1C(=O)N[C@H](Cc2ccc(O)cc2)C(=O)N[C@@H](CCCNC(=N)N)C(=O)N[C@@H](CCCNC(=N)N)C(=O)N[C@@H](Cc2ccc3ccccc3c2)C(=O)N1C | 15 | > 30 | –
N=C(N)NCCC[C@@H]1NC(=O)[C@@H](Cc2ccc(O)cc2)NC(=O)[C@@H]2CCCN2C(=O)[C@H](Cc2ccc3ccccc3c2)NC(=O)[C@@H](CCCNC(=N)N)NC1=O | > 30 | > 30 | –
N=C(N)NCCC[C@@H]1NC(=O)[C@H](CCCNC(=N)N)NC(=O)[C@@H](Cc2ccc(O)cc2)NC(=O)[C@@H]2CCCN2C(=O)[C@H](Cc2ccc3ccccc3c2)NC1=O | 1.5 | > 30 | EC50 ([3]; read-out: EC50): 0.074 µM; EC50 ([4]; read-out: EC50): 0.19 µM; EC50 ([4]; read-out: pEC50 (converted)): 0.126 µM; EC50 ([5]; read-out: EC50): 3.5 µM; EC50 ([5]; read-out: pEC50 (converted)): 3.98 µM; EC50 [6]: 0.36 µM; EC50 [7]: 1.5 µM

Second part, led by results:

IC50 [1] [µM] | IC50 [2] [µM] | Compound | also measured
13 | > 30 | CN1C(=O)[C@@H](Cc2ccc(O)cc2)NC(=O)[C@@H]2CCCN2C(=O)[C@H](Cc2ccc3ccccc3c2)NC(=O)[C@H](CCCNC(=N)N)NC(=O)[C@H]1CCCNC(=N)N | –
> 30 | > 30 | C[C@H]1NC(=O)[C@@H]2CCCN2C(=O)[C@H](Cc2ccc3ccccc3c2)NC(=O)[C@H](CCCNC(=N)N)N(C)C(=O)[C@H](CCCNC(=N)N)NC1=O | –
23 | > 30 | CN1C(=O)[C@@H]2CCCN2C(=O)[C@H](Cc2ccc3ccccc3c2)NC(=O)[C@H](CCCNC(=N)N)NC(=O)[C@H](CCCNC(=N)N)NC(=O)[C@@H]1Cc1ccc(O)cc1 | –
3.4 | > 30 | CN1C(=O)[C@H](CCCNC(=N)N)NC(=O)[C@H](CCCNC(=N)N)NC(=O)[C@@H](Cc2ccc(O)cc2)NC(=O)[C@@H]2CCCN2C(=O)[C@@H]1Cc1ccc2ccccc2c1 | –
4.6 | > 30 | CN1C(=O)[C@H](CCCNC(=N)N)NC(=O)[C@@H](Cc2ccc(O)cc2)NC(=O)[C@@H]2CCCN2C(=O)[C@H](Cc2ccc3ccccc3c2)NC(=O)[C@H]1CCCNC(=N)N | –
> 30 | 6 | N=C(N)NCCC[C@@H]1NC(=O)[C@H](CCCNC(=N)N)NC(=O)[C@@H](Cc2ccc(O)cc2)NC(=O)CCNC(=O)[C@H](Cc2ccc3ccccc3c2)NC1=O (cyclo([2Nal][βAla][dY]RR)) | –
11 | > 30 | C[C@H]1C(=O)N[C@@H](Cc2ccc3ccccc3c2)C(=O)N2CCC[C@H]2C(=O)N[C@H](Cc2ccc(O)cc2)C(=O)N[C@@H](CCCNC(=N)N)C(=O)N1C | –
> 30 | > 30 | CN1C(=O)[C@H](CCCNC(=N)N)NC(=O)[C@H](CCCNC(=N)N)NC(=O)[C@@H](Cc2ccc(O)cc2)NC(=O)[C@@H]2CCCN2C(=O)[C@H]1Cc1ccc2ccccc2c1 | –
> 30 | > 30 | N=C(N)NCCC[C@@H]1NC(=O)[C@H](CCCNC(=N)N)NC(=O)[C@@H](Cc2ccc(O)cc2)NC(=O)[C@H]2CCCCN2C(=O)[C@H](Cc2ccc3ccccc3c2)NC1=O (cyclo([2Nal][dPip][dY]RR)) | –
